The source made the active and inactive calls. The calls are words filed in the database; no cut-off is given here. Positions of bridges follow the written chain, without caps; N, C: chain ends. Residues, ends and D or L forms follow the SMILES beside them.
How the values were obtained:
[1] = Stability in 75% mouse plasma assessed as protease-mediated compound degradation measured 24 hrs post dose; format: ADME, cell-free
How it was run: (§1)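 Peptide was preincubated in 75% murine plasma for 0–24 h (sampled at 0, 2, 8 and 24 h). Residual uPA-inhibitory activity was then measured and expressed as IC50.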

[2] = target: Urokinase-type plasminogen activator (Homo sapiens, UniProt P00749); test: Inhibition of human uPA preincubated for 15 mins followed by chromogenic substrate addition
[3] = system: CT26; test: Antimetastatic activity against GFP-fused mouse CT26 cells allografted in Balb/c mouse assessed as reduction in tumor nodule numbers at 11.3 mg/kg, ip administered daily for 15 days by fluorescence-based assay; format: functional; details: 360 h
How it was run: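 Lung metastasis model: male Balb/c mice (~20 g, 6/group) given 10^6 GFP-CT-26 cells i.v. with peptide or saline, daily i.p. dosing Day 1–15, sacrificed Day 16. Surface tumor nodules on pleural surfaces counted per lung after soaking in formaldehyde.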

[4] = target: Urokinase-type plasminogen activator (Mus musculus) (UniProt P06869); test: Potency index, ratio of Ki for LD1 to Ki for test compound for inhibition of mouse uPA preincubated for 15 mins followed by chromogenic substrate addition
[5] = target: Tissue-type plasminogen activator (Mus musculus, UniProt P11214); test: Inhibition of mouse tissue-type plasminogen activator preincubated for 15 mins followed by chromogenic substrate addition
[6] = target: T1, Urokinase-type plasminogen activator (Mus musculus, UniProt P06869); test: Inhibition of uPA in presence of 75% mouse […] measured at 24 hrs; how it was run: as §1
[7] = system: CT26; test: Antimetastatic activity against GFP-fused mouse CT26 cells allografted in Balb/c mouse assessed as reduction in hyperplastic weights at 1.13 mg/kg, ip administered daily for 15 days by fluorescence-based assay; format: functional, organism-based
How it was run: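 GFP-CT-26 cells (10^6) iv into male Balb/c, daily ip treatment Days 1–15, lungs resected and weighed at sacrifice on Day 16. Hyperplastic weight is lung weight minus the mean weight of lungs from non-implanted normal mice.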

[8] = target: Prothrombin (Mus musculus, UniProt P19221); test: Inhibition of mouse thrombin preincubated for 15 mins followed by chromogenic substrate addition
[9] = target: T1, Urokinase-type plasminogen activator; test: Binding affinity to mouse uPA by SPR assay
[10] = target: T1, Urokinase-type plasminogen activator; test: Inhibition of mouse uPA preincubated for 15 mins followed by chromogenic substrate addition
[11] = system: CT26; test: Antimetastatic activity against GFP-fused mouse CT26 cells allografted in Balb/c mouse assessed as reduction in hyperplastic weights at 11.3 mg/kg, ip administered daily for 15 days by fluorescence-based assay; format: functional; details: 360 h
How it was run: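 Lung metastasis model: male Balb/c mice (~20 g, 6/group) given 10^6 GFP-CT-26 cells i.v. with peptide or saline, then daily i.p. dosing Day 1–15. Lungs resected and weighed immediately at sacrifice on Day 16; hyperplastic weight = lung weight minus weight of lungs from non-implanted normal mice.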

[12] = system: CT26; test: Antimetastatic activity against GFP-fused mouse CT26 cells allografted in Balb/c mouse assessed as reduction in relative fluorescence at 1.13 mg/kg, ip administered daily for 15 days by fluorescence-based assay; format: functional, organism-based
How it was run: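 After iv GFP-CT-26 implantation (10^6 cells) in male Balb/c and daily ip dosing Days 1–15, lungs were removed on Day 16. Whole-lung GFP was imaged with 488 nm excitation (em 520) and quantified over a 20×20 mm2 area per lung. Non-implanted lungs served as background.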

[13] = system: CT26; test: Antimetastatic activity against mouse CT26 cells allografted in Balb/c mouse assessed as prolongation of mouse survival time at 11.3 mg/kg, ip administered daily for 15 days; format: functional, organism-based
[14] = target: Tissue-type plasminogen activator (Homo sapiens, UniProt P00750); test: Inhibition of human tissue-type plasminogen activator preincubated for 15 mins followed by chromogenic substrate addition
[15] = system: CT26; test: Antimetastatic activity against GFP-fused mouse CT26 cells allografted in Balb/c mouse assessed as reduction genomic DNA of metastatic cells at 11.3 mg/kg, ip administered daily for 15 days by qPCR analysis; format: functional; details: 360 h
How it was run: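 Male Balb/c mice (~20 g, 6/group) given 10^6 GFP-CT-26 cells i.v. in 200 µl mixed with peptide or saline, then daily i.p. peptide Day 1–15; sacrificed Day 16. Lung total DNA isolated after homogenization; 200 ng per SYBR Green qPCR, quantified against standard curve of CT-26 DNA spiked into normal lung DNA (0.135%-100%).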

[16] = target: T1, Urokinase-type plasminogen activator; test: Inhibition of uPA in presence of 75% mouse […] measured immediately; how it was run: as §1
[17] = system: CT26; test: Antimetastatic activity against mouse CT26 cells allografted in Balb/c mouse at 11.3 mg/kg, ip administered daily for 15 days by hematoxylin and eosin staining -based assay; format: functional, organism-based
How it was run: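 Lungs from male Balb/c given 10^6 GFP-CT-26 cells iv, with daily ip dosing on Days 1–15, were harvested on Day 16. Formalin-fixed, paraffin-embedded sections were stained with H&E for histology, with non-implanted lungs as comparison.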

[18] = Toxicity in Balb/c mouse allografted with mouse CT26 cells assessed as effect on body weight at 1.13 to 11.3 mg/kg, ip administered daily for 15 days; format: organism-based; details: in vivo, 360 h
[19] = system: CT26; test: Cytotoxicity against mouse CT26 cells at 100 uM; format: cell-based; details: ct26, 100 µM
[20] = Drug level in blood of GFP-fused mouse CT26 cells allografted in Balb/c mouse at 11.3 mg/kg, ip administered daily for 15 days; format: ADME, organism-based; details: read-out: Drug uptake
[21] = Stability in 75% mouse plasma assessed as protease-mediated compound degradation measured within 8 hrs; format: ADME, cell-free; how it was run: as §1
[22] = system: CT26; test: Antimetastatic activity against GFP-fused mouse CT26 cells allografted in Balb/c mouse assessed as reduction in tumor nodule numbers at 1.13 mg/kg, ip administered daily for 15 days by fluorescence-based assay; format: functional, organism-based
How it was run: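 Male Balb/c mice received 10^6 GFP-CT-26 cells iv and daily ip dosing on Days 1–15. On Day 16, pleural-surface tumor nodules per lung were counted after soaking in formaldehyde.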

[23] = target: Vitamin K-dependent protein C (Homo sapiens, UniProt P04070); test: Inhibition of human activated protein C preincubated for 15 mins followed by chromogenic substrate addition
[24] = target: Urokinase-type plasminogen activator (Mus musculus) (UniProt P06869); test: Binding affinity to mouse uPA assessed as dissociation rate constant after 600 secs by SPR assay
[25] = target: Urokinase-type plasminogen activator (Mus musculus) (UniProt P06869); test: Inhibition of the intrinsic peri-cellular uPA in mouse CT26 cells assessed as reduction in cell migration at 30 to 100 uM measured every hour by wound healing assay relative to control; format: cell-based
[26] = target: T1, Urokinase-type plasminogen activator; test: Inhibition of uPA in presence of 75% mouse […] measured at 8 hrs; how it was run: as §1
[27] = system: CT26; test: Antimetastatic activity against GFP-fused mouse CT26 cells allografted in Balb/c mouse assessed as reduction in relative fluorescence at 11.3 mg/kg, ip administered daily for 15 days by fluorescence-based assay; format: functional; details: 360 h
How it was run: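 Lung metastasis model: male Balb/c mice (~20 g, 6/group) given 10^6 GFP-CT-26 cells i.v. with peptide or saline, daily i.p. dosing Day 1–15, sacrificed Day 16. Resected lungs imaged for GFP with 488 nm excitation, emission 520; signal collected over 20×20 mm2 per lung; non-implanted normal group used for background subtraction.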

[28] = target: Plasma kallikrein (Mus musculus, UniProt P26262); test: Inhibition of mouse plasma kallikrein preincubated for 15 mins followed by chromogenic substrate addition
Plasma kallikrein, sequence (P26262 20-390 limits assumed): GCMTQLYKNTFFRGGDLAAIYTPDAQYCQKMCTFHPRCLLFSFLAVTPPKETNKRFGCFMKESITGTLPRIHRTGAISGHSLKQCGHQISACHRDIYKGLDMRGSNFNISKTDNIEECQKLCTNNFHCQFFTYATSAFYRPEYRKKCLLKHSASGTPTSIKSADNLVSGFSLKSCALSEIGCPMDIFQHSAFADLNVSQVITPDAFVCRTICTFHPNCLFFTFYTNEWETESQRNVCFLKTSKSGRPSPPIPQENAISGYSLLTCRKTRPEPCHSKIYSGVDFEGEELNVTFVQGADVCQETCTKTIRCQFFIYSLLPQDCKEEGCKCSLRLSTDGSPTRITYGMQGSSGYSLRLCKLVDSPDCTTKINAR
Plasma kallikrein, sequence (P26262 391-638 limits assumed): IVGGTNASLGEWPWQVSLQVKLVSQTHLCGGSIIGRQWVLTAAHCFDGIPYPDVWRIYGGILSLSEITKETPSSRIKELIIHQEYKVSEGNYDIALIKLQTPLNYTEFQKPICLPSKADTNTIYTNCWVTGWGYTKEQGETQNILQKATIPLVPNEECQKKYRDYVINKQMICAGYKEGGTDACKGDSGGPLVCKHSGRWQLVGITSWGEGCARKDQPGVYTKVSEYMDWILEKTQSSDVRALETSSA

Urokinase-type plasminogen activator (Mus musculus), sequence (P06869 21-178 limits assumed): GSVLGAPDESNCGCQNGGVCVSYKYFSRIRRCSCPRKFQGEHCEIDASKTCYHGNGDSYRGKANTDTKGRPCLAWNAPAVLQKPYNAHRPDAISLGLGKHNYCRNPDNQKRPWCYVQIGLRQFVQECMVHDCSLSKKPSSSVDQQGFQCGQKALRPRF
Urokinase-type plasminogen activator (Mus musculus), sequence (P06869 180-433 limits assumed): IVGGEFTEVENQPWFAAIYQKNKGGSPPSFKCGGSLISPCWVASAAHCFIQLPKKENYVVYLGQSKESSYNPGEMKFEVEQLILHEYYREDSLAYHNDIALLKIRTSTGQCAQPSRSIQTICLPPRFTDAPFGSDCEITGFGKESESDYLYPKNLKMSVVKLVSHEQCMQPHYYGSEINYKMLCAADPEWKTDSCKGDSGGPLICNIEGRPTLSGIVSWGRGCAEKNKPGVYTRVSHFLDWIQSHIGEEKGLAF
T1 sequence (P06869 21-178 limits assumed): as the sequence (P06869 21-178 limits assumed) above
T1 sequence (P06869 180-433 limits assumed): as the sequence (P06869 180-433 limits assumed) above
Tissue-type plasminogen activator (Homo sapiens, UniProt P00750), sequence (P00750 whole entry, the tested form may be a part): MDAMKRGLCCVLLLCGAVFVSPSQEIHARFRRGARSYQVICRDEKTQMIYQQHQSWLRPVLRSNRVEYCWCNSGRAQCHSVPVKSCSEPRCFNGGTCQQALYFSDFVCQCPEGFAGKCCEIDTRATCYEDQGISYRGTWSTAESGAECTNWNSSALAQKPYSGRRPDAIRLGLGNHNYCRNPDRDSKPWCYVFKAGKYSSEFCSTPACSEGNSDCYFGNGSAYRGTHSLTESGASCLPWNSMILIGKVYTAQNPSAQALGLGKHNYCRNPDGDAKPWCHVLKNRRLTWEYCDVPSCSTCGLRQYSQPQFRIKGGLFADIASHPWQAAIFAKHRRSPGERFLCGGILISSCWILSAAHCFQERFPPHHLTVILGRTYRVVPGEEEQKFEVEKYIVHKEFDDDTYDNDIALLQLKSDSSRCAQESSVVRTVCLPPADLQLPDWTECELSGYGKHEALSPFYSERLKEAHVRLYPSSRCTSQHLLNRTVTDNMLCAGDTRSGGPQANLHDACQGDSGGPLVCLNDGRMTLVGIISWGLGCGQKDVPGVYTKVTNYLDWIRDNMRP
Vitamin K-dependent protein C, sequence (P04070 43-197 limits assumed): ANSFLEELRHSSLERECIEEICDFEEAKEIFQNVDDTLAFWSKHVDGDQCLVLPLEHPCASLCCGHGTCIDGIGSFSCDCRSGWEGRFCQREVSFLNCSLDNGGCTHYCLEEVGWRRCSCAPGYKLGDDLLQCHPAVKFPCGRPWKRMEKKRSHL
Vitamin K-dependent protein C, sequence (P04070 212-461 limits assumed): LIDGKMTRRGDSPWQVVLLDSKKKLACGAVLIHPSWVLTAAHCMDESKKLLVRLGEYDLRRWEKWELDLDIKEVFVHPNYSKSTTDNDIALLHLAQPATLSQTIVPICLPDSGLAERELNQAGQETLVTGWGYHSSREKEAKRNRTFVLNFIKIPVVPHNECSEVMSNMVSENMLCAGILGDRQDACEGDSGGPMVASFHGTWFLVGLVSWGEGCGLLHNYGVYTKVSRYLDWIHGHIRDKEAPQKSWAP
Tissue-type plasminogen activator (Mus musculus, UniProt P11214), sequence (P11214 whole entry): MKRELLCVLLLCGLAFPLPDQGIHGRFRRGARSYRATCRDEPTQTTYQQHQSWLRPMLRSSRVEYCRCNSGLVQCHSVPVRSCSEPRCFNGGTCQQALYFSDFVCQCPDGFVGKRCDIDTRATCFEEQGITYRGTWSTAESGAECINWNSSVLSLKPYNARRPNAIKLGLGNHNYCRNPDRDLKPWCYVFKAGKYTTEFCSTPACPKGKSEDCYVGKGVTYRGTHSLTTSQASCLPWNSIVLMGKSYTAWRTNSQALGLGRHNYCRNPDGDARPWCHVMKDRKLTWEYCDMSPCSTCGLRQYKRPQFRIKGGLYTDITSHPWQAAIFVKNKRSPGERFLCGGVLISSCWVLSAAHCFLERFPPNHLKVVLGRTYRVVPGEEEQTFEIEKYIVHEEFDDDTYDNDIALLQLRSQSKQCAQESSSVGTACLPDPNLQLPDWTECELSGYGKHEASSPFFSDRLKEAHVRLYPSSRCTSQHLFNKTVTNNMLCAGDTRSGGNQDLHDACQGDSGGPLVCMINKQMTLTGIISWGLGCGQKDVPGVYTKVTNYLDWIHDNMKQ

CC[C@H](C)[C@@H]1NC(=O)[C@H](Cc2ccc(O)cc2)NC(=O)[C@H](CCCNC(=N)N)NC(=O)[C@H](CO)NC(=O)[C@H](Cc2ccc(O)cc2)NC(=O)[C@H](C)NC(=O)[C@@H]2CCCN2C(=O)[C@@H](N)CSSC[C@@H](C(=O)O)NC(=O)CNC1=O (H-CPAYSRYIGC-OH; disulfide 1-10)
Stability [1]: Unstable | Ki [2]: 340 nM | inhibition in vivo at 11.3 mg/kg [3]: 46.5% | Ratio Ki [4]: 81 | Ki [5]: > 25000 nM | IC50 [6]: 70.7 nM | Activity [7]: inactive | Ki [8]: > 25000 nM | Kd [9]: 2.4 nM | Ki [10]: 6.8 nM | inhibition in vivo at 11.3 mg/kg [11]: 51.7% | Activity [12]: inactive | Activity [13]: inactive | Ki [14]: > 25000 nM | inhibition in vivo at 11.3 mg/kg [15]: 49.8% | IC50 [16]: 10.1 nM | Activity [17]: Active | Activity [18]: Non-Toxic | Activity [19]: Non-Toxic | concentration at 360 h [20]: 100 µM | Stability [21]: Stable | Activity [22]: inactive | Ki [23]: > 25000 nM | K [24]: 0.00066 s⁻¹ | inhibition [25]: 30% | IC50 [26]: 11.3 nM | inhibition in vivo at 11.3 mg/kg [27]: 50% | Ki [28]: > 25000 nM
